Laboratory results: PubChem BioAssay
Calls of active or inactive are those of the source.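 The calls were made as follows, unless noted: active = current rise at least 3 SD above the untreated control mean in each of two repeat wells; inactive = the rest.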

Key:
[1] = nonspecific flux increase, KCNQ1-free cells – parental CHO cells, counter-screen for KCNQ1 potentiator project (AID 493006;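 active = duplicate-averaged activation above buffer control mean plus 5 SD of those controls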;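 as to activation: fluorescence ratio of max minus min over baseline after K+ and Tl+ depolarization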); details: parental CHO-K1 cells, FluxOR thallium flux, at 10 µM; hits give high values
How it was run: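 Benchmarks – buffer and R-L3 controls · Assay system – untransfected host CHO-K1 cells with FluxOR thallium dye · Measure – fluorescence change ratio scaled 0% buffer, 100% R-L3 · Technique – kinetic thallium-flux fluorescence · Timing – overnight 37 °C plating, 90 min RT dye, 20 min compound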

[2] = biological target: Potassium voltage-gated channel subfamily KQT member 1 (Homo sapiens) (UniProt P51787); assay: enhancement of KCNQ1 channel thallium flux – FluxOR thallium flux, CHO cells, duplicates, confirmation (AID 493007;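 active = potentiation averaged over duplicate wells exceeding buffer-only control mean by more than 3 SD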;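 as to outcome: cells depolarized by a potassium plus thallium sulfate stimulus after compound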); details: KCNQ1 cell line, FluxOR thallium flux fluorescence, at 10 µM; hits give high values, % of reference activator effect, buffer zero
Potassium voltage-gated channel subfamily KQT member 1 (Homo sapiens), sequence (P51787 whole entry, looked up): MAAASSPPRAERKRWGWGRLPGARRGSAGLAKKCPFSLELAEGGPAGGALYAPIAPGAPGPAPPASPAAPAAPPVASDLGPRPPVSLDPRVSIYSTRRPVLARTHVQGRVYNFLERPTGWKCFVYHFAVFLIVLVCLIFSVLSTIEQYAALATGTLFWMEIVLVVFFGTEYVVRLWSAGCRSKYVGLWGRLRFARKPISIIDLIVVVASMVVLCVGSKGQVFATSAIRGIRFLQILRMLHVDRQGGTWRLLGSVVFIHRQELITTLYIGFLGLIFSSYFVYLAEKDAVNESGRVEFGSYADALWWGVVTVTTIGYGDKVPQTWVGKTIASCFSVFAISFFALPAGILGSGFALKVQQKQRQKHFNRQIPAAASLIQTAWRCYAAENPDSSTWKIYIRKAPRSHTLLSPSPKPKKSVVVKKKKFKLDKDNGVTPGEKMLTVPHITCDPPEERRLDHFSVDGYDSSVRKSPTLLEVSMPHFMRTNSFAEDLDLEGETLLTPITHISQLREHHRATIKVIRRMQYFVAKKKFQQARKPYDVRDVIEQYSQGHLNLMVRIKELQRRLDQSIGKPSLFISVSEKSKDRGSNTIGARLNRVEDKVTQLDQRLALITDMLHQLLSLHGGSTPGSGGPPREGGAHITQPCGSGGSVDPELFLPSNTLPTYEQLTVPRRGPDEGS
How it was run: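 Material: CHO cells stably expressing the KCNQ1 potassium channel / Times: dye 90 min then compound 20 min, both at room temperature / Detection: kinetic thallium influx fluorescence with FluxOR dye, 10 s baseline, 110 s post-stimulus / Benchmarks: buffer-only wells as 0% and R-L3 activator as 100% / Replicates: each compound tested in duplicate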

[3] = biological target: Potassium voltage-gated channel subfamily KQT member 2 (Rattus norvegicus) (UniProt O88943); assay: KCNQ2 thallium flux enhancement – KCNQ2-CHO-K1 cells, selectivity assay for KCNQ1 potentiator project (AID 493009;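 active = mean duplicate potentiation above the buffer control mean plus 5 SD of buffer wells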;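 also: assay conditions were tuned for KCNQ1 rather than KCNQ2 modulators; signal is max minus min fluorescence divided by baseline after thallium stimulus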); details: FluxOR thallium flux fluorescence, at 10 µM; hits give high values, scaled: buffer 0, activator control 100
Potassium voltage-gated channel subfamily KQT member 2 (Rattus norvegicus), sequence (O88943 whole entry, looked up): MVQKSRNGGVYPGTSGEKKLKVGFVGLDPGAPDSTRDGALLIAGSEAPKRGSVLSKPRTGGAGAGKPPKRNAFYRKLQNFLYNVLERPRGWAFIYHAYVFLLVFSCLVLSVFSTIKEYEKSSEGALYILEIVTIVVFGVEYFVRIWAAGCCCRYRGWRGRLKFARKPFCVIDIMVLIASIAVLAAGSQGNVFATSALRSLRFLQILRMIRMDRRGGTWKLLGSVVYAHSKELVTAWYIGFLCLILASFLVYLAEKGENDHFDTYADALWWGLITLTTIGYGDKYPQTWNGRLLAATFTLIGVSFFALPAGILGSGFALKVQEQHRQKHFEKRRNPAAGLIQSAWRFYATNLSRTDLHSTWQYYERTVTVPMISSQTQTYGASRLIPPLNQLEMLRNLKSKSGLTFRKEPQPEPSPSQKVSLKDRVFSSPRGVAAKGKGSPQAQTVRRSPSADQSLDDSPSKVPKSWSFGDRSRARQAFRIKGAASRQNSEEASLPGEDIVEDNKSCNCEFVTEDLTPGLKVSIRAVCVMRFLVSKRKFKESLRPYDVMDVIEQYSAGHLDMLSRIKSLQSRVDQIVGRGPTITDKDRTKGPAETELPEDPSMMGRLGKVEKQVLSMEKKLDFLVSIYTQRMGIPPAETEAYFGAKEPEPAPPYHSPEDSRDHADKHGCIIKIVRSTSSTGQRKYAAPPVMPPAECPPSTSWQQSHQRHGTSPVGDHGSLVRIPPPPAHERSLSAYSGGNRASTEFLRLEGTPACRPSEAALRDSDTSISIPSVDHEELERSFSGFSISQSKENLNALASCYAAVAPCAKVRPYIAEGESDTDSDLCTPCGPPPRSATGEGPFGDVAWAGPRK

[4] = biological target: Potassium voltage-gated channel subfamily KQT member 1 (Homo sapiens) (UniProt P51787); assay: KCNQ1 activators by electrophysiology – IonWorks patch clamp, KCNQ1-CHO cells, orthogonal assay for KCNQ1 potentiator project, confirmation (AID 493184); details: automated patch clamp current, at 10 µM; hits give high values
How it was run: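 Probe or stimulus: depolarizing pulse to +40 mV from -90 mV; Material: CHO cells carrying KCNQ1; Compound: one dose, 10 µM final; Signal: automated voltage clamp, amphotericin B perforated patch; Read-out basis: percent current increase versus pre-compound level; Buffer or medium: pH 7.4 external bath; Replication: duplicates.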

Compound	activation [1]	potentiation [2]	potentiation [3]	outcome [4]	outcome [1]	outcome [2]	outcome [3]
CC1(C)CC2CC(C)(CN2C(=S)NC(=O)c2ccccc2Cl)C1 (stereo not given)	341% (active)	154% (active)	426% (active)	inactive	–	–	–
NC(=S)Nc1nc2ccccc2s1	165% (active)	54.5% (active)	186% (active)	inactive	–	–	–
CN(C(=S)NC(=O)c1ccccc1)C1CCCCC1	228% (active)	29% (active)	186% (active)	inactive	–	–	–
CCCCC/C=N\NC(=O)Cc1ccc([N+](=O)[O-])cc1	–	–	–	inactive	inactive	inactive	inactive
Fc1ccccc1/C=N/NC(=S)Nc1ccc(Cl)cc1Cl	–	66.5% (active)	–	inactive	inactive	–	inactive
O=C(CCOc1ccccc1)Nc1ccnn1C1CCN(Cc2ccc(CO)o2)CC1	–	–	–	inactive	inactive	inactive	inactive
Cc1ccc(CN2C(=O)CC(Nc3ccc(N4CCOCC4)cc3)C2=O)cc1 (stereo not given)	–	–	–	inactive	inactive	inactive	inactive
CN1c2ccccc2C(O)=C(C(=S)Nc2ccc(Cl)cc2)S1(=O)=O	139% (active)	–	146% (active)	inactive	–	inactive	–
N#CC(c1cccc(Cl)c1)c1ccc2c(C(F)(F)F)cc(C(F)(F)F)nc2n1 (stereo not given)	144% (active)	234% (active)	298% (active)	inactive	–	–	–
Cc1ccc(-c2ccnc(=S)[nH]2)cc1	–	–	–	inactive	inactive	inactive	inactive
CC(C)(C)C1CCc2c(sc(NC(=O)C3CC=CCC3C(=O)O)c2C#N)C1 (stereo not given)	178% (active)	53% (active)	184% (active)	inactive	–	–	–
Cc1[nH]c(-c2ccccn2)nc(=S)c1Cl	244% (active)	106% (active)	262% (active)	inactive	–	–	–
CC(C)c1nc2sc3c(=S)nc[nH]c3c2c2c1CCC2	247% (active)	194% (active)	310% (active)	inactive	–	–	–
CCCCOC(=O)Nc1ccccc1C(N)=O	–	–	–	inactive	inactive	inactive	inactive
O=C(c1cccnc1)N1N=C2CCCCCC2C1(O)C(F)(F)F (stereo not given)	–	–	–	inactive	inactive	inactive	inactive
Cc1cccc(/C=C2/S/C(=N/N=C3\CC4CCC3(C)C4(C)C)NC2=O)c1 (stereo not given)	–	28% (active)	–	inactive	inactive	–	inactive
COc1ccc(-c2nnc(Nc3nc4c(OC)cccc4s3)o2)cc1	468% (active)	164% (active)	392% (active)	inactive	–	–	–
Cc1cccc(C)c1NC(=S)NC(=O)c1ccc(Br)o1	394% (active)	122% (active)	412% (active)	inactive	–	–	–
O=C(OCc1cccc([N+](=O)[O-])c1)c1ccncc1	–	–	–	inactive	inactive	inactive	inactive
CC(C)c1ccc(/C=C2\SC(N3CCOCC3)=NC2=O)cc1	–	–	146% (active)	inactive	inactive	inactive	–

Compound	activation [1]	potentiation [2]	potentiation [3]	outcome [4]	outcome [1]	outcome [2]	outcome [3]
Cc1ccc2cc3cc(C(=O)NC4CC4)oc3nc2c1	–	–	–	inactive	inactive	inactive	inactive
CCC(CC)C(=O)Nc1cc([N+](=O)[O-])ccc1Cl	–	–	–	inactive	inactive	inactive	inactive
COC(=O)COc1ccc(-c2ccccc2)cc1C=O	179% (active)	34.5% (active)	216% (active)	inactive	–	–	–
O=C(c1ccc(Cl)cc1)c1c[nH]c(C(=O)C(Cl)(Cl)Cl)c1	–	–	–	inactive	inactive	inactive	inactive
Cc1ccc(-c2ccc(C3C(C#N)=C(N)Oc4n[nH]c(C)c43)o2)cc1 (stereo not given)	–	–	–	inactive	inactive	inactive	inactive
CCCc1cc(=O)n2[nH]c(C)c(-c3ccc(Cl)cc3)c2n1	180% (active)	23% (active)	172% (active)	inactive	–	–	–
Cc1ccc(C(=O)N2CCNC(=O)C2CC(=O)Nc2ccc(F)cc2)cc1C (stereo not given)	–	37.5% (active)	–	inactive	inactive	–	inactive
CCCCCCCCCCCC(=O)NC(Cc1ccc(OC)c([N+](=O)[O-])c1)C(=O)O (stereo not given)	372% (active)	116% (active)	349% (active)	inactive	–	–	–
CC(C)C1Cc2c(sc3[nH]c(=S)n(Cc4ccccc4)c(=O)c23)CO1 (stereo not given)	404% (active)	128% (active)	362% (active)	inactive	–	–	–
COc1ccc2nc(/N=C/c3c(C)[nH]n(-c4ccc(C)cc4)c3=O)sc2c1	340% (active)	273% (active)	518% (active)	inactive	–	–	–
CC1(C)N=C(N)NC(Nc2cccc(Br)c2)=N1	–	–	–	inactive	inactive	inactive	inactive
CCCCNC(=S)NNC(=O)c1nn(C)c(C)c1Cl	–	–	–	inactive	inactive	inactive	inactive
Cc1ccc(C(=O)NC(=S)N(C)Cc2ccccc2)cc1	146% (active)	46% (active)	178% (active)	inactive	–	–	–
C1=Nc2ccccc2CN1c1ccccc1	–	–	–	inactive	inactive	inactive	inactive
O=C(NCc1ccc(F)cc1)C1CCC(CNS(=O)(=O)c2ccccc2)CC1 (stereo not given)	–	–	–	inactive	inactive	inactive	inactive
Cc1cc(Cl)ccc1OCC(=O)NNC(=O)C1CCCO1 (stereo not given)	–	–	–	inactive	inactive	inactive	inactive
CCc1ccc(/C=C/C(=O)c2cc(Br)ccc(=O)c2O)cc1	203% (active)	140% (active)	296% (active)	inactive	–	–	–
COc1ccc(C2c3ccc4ccccc4c3Oc3ncn(CCCO)c(=N)c32)cc1 (stereo not given)	–	–	–	inactive	inactive	inactive	inactive
CC(/C=N/NC(=O)c1cc(-c2cccs2)[nH]n1)=C\c1ccccc1	184% (active)	116% (active)	250% (active)	inactive	–	–	–
CC(=O)c1c(O)cc(C)n(-c2ccc(F)cc2)c1=O	–	–	–	inactive	inactive	inactive	inactive

Compound	activation [1]	potentiation [2]	potentiation [3]	outcome [4]	outcome [1]	outcome [2]	outcome [3]
COc1ccc(CNC(=O)COC(=O)/C=C/c2ccc(Cl)cc2)cc1	–	–	–	inactive	inactive	inactive	inactive
COc1cc(NS(=O)(=O)c2ccc(NC(=S)NC(=O)c3sc4cc(F)ccc4c3Cl)cc2)nc(OC)n1	144% (active)	–	–	inactive	–	inactive	inactive
Fc1ccccc1C(c1nnnn1C1CCCC1)N1CCN(Cc2ccccc2)CC1 (stereo not given)	–	–	–	inactive	inactive	inactive	inactive
CN(C(=O)CSc1ncnc2sc(-c3ccccc3)cc12)C1CCS(=O)(=O)C1 (stereo not given)	529% (active)	176% (active)	501% (active)	inactive	–	–	–
COc1ccc(NC(=S)NC(=O)c2csnn2)cc1	213% (active)	71% (active)	282% (active)	inactive	–	–	–
O=C(Cn1c(C(F)(F)F)nc2ccccc21)N=Nc1c(O)[nH]c2ccc(Br)cc12	–	–	–	inactive	inactive	inactive	inactive
Clc1ccc(C(c2ccccc2)N2CCNCC2)cc1 (stereo not given)	–	–	–	inactive	inactive	inactive	inactive
S=c1nc(C2CCCCC2)[nH]c2ccccc12	138% (active)	22.5% (active)	160% (active)	inactive	–	–	–
Oc1[nH]c2c(Cl)cc(Cl)cc2c1N=NC(=S)NCC1CCCO1 (stereo not given)	346% (active)	277% (active)	454% (active)	inactive	–	–	–
Cc1csc(=O)n1CCC(=O)OCC(=O)NCc1ccc(F)cc1	–	–	186% (active)	inactive	inactive	inactive	–
Cc1cc(C)cc(NC(=O)C(Sc2ncnc3ccccc23)c2ccccc2)c1 (stereo not given)	–	–	–	inactive	inactive	inactive	inactive
COC(=O)C1CCCN1C(=O)COc1ccc(Cl)cc1Br (stereo not given)	152% (active)	–	158% (active)	inactive	–	inactive	–
O=C(C1CCN(Cc2ccccc2)CC1)N1CCN(C/C=C/c2ccccc2)CC1	–	–	–	inactive	inactive	inactive	inactive
O=C(NC(=S)NCCC1=CCCCC1)c1ccc(Br)o1	212% (active)	304% (active)	371% (active)	inactive	–	–	–
CN1C=CC=C/C1=C1\SC(=S)N(Cc2ccccc2)C1=O	–	–	–	inactive	inactive	inactive	inactive
Cc1ccc(C(=O)N/C(=C\c2ccc(-c3ccccc3[N+](=O)[O-])o2)C(=O)NCCCN2CCOCC2)cc1	–	–	–	inactive	inactive	inactive	inactive
O=C(NC(=S)N1CCN(c2ccc(C(F)(F)F)cc2[N+](=O)[O-])CC1)c1cccs1	176% (active)	75% (active)	215% (active)	inactive	–	–	–
Cc1ccc(Cc2c[nH]c(=S)s2)cc1	348% (active)	126% (active)	343% (active)	inactive	–	–	–
O=C(Nc1ccccc1)C1=C(c2ccccc2)S(=O)(=O)CCS1(=O)=O	–	–	–	inactive	inactive	inactive	inactive
CC/C(=N\NC(=S)Nc1cccc(C)c1)c1ccccc1	–	104% (active)	216% (active)	inactive	inactive	–	–
